Calls of active or inactive are those of the source. The rule behind the calls is not given here.
What was measured:
[1] = Growth inhibition of human HBC4 cells measured after 48 hrs by sulforhodamine B assay; assay type: functional
Method in brief: (§1)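 JFCR39 panel lines were grown in RPMI 1640 with 5% FBS, penicillin and streptomycin at 37 °C in 5% CO2. After 48 h of drug exposure, total cellular protein was measured by sulforhodamine B staining. GI50 was calculated by a previously described method.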

[2] = Growth inhibition of human BSY1 cells measured after 48 hrs by sulforhodamine B assay; assay type: functional; conditions: BSY-1; method in brief: as §1
[3] = Growth inhibition of human HBC5 cells measured after 48 hrs by sulforhodamine B assay; assay type: functional; method in brief: as §1
MDA-MB-231 = test: Growth inhibition of human MDA-MB-231 cells measured after 48 hrs by sulforhodamine B assay; assay type: functional; method in brief: as §1
SF-268 = test: Growth inhibition of human SF-268 cells measured after 48 hrs by sulforhodamine B assay; assay type: functional; method in brief: as §1
SF-295 = test: Growth inhibition of human SF-295 cells measured after 48 hrs by sulforhodamine B assay; assay type: functional; method in brief: as §1
HCC 2998 = test: Growth inhibition of human HCC 2998 cells measured after 48 hrs by sulforhodamine B assay; assay type: functional; method in brief: as §1
HCT-116 = test: Growth inhibition of human HCT-116 cells measured after 48 hrs by sulforhodamine B assay; assay type: functional; method in brief: as §1
DMS-273 = test: Growth inhibition of human DMS-273 cells measured after 48 hrs by sulforhodamine B assay; assay type: functional; method in brief: as §1
DMS-114 = test: Growth inhibition of human DMS-114 cells measured after 48 hrs by sulforhodamine B assay; assay type: functional; method in brief: as §1
OVCAR-3 [4] = test: Growth inhibition of human OVCAR-3 cells measured after 48 hrs by sulforhodamine B assay; assay type: functional; method in brief: as §1
OVCAR-4 = test: Growth inhibition of human OVCAR-4 cells measured after 48 hrs by sulforhodamine B assay; assay type: functional; method in brief: as §1
OVCAR-8 = test: Growth inhibition of human OVCAR-8 cells measured after 48 hrs by sulforhodamine B assay; assay type: functional; method in brief: as §1
SK-OV-3 = test: Growth inhibition of human SK-OV-3 cells measured after 48 hrs by sulforhodamine B assay; assay type: functional; method in brief: as §1
RXF 631 = test: Growth inhibition of human RXF 631 cells measured after 48 hrs by sulforhodamine B assay; assay type: functional; method in brief: as §1
ACHN = test: Growth inhibition of human ACHN cells measured after 48 hrs by sulforhodamine B assay; assay type: functional; method in brief: as §1
MKN-7 = test: Growth inhibition of human MKN-7 cells measured after 48 hrs by sulforhodamine B assay; assay type: functional; method in brief: as §1
MKN-28 = test: Growth inhibition of human MKN-28 cells measured after 48 hrs by sulforhodamine B assay; assay type: functional; method in brief: as §1
MKN-45 = test: Growth inhibition of human MKN-45 cells measured after 48 hrs by sulforhodamine B assay; assay type: functional; method in brief: as §1
PC-3 [5] = test: Growth inhibition of human PC-3 cells measured after 48 hrs by sulforhodamine B assay; assay type: functional; method in brief: as §1
[6] = (§2) Inhibition of PI3K in human A549 cell lysate preincubated with compound for 5 mins followed by [gamma-32p]-ATP addition measured after 20 mins by immunoprecipitation based liquid scintillation spectroscopic analysis; assay type: subcellular
Method in brief: (§3)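 PI3K immunoprecipitated with anti-p85 polyclonal antibody and protein G–agarose from A549 lysate (2–4 mg/mL protein), washed, suspended in buffer C (100 mM NaCl, 20 mM Tris pH 7.5) with 200 μg/mL phosphatidylinositol; compound preincubated 5 min at 25 °C; reaction started with [γ-32P]ATP (20 μM final) and 20 mM MgCl2, run 20 min at 25 °C; PI3P separated by TLC, counted by scintillation; activity as % of no-compound cpm.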

A549 [7] = test: as §2; assay type: subcellular; conditions: dose 0.01-1 µM, time 25.0 min; method in brief: as §3
MEF = test: Inhibition of PI3K in platelet-derived growth factor induced mouse MEF cells assessed as reduction in membrane ruffling at 1 uM preincubated with compound for 15 mins followed by induction by immunoprecipitation based liquid scintillation spectroscopic analysis; assay type: cell-based
Method in brief: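 Murine embryonic fibroblasts treated with or without 1 μM compound for 15 min, stimulated with PDGF (10 ng/mL) for 5 min, fixed in 3% formaldehyde 30 min at room temperature, permeabilized with 0.1% Triton X-100, F-actin stained with TRITC-phalloidin (0.1 μg/mL), viewed by fluorescence microscopy.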

OVCAR-3 [8] = test: Induction of apoptosis in human OVCAR-3 cells assessed as increase in chromatin condensation at 10 uM measured after 48 hrs by Hoechst 33342 staining based fluorescence microscopic analysis; assay type: functional, cell-based
Method in brief: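 OVCAR3 cells grown 24 h in RPMI 1640 with 5% FBS, then 48 h with or without 10 μM compound; fixed in 1% glutaraldehyde in PBS at 4 °C for 24 h, stained with 167 μM Hoechst 33342, apoptotic cells scored by fluorescence microscopy.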

A549 [9] = test: Inhibition of AKT phosphorylation at S473 residue in human A549 cells at 0.5 uM measured after 5 mins by Western blotting analysis; assay type: cell-based
[10] = biological target: Forkhead box protein O1 (Homo sapiens) (UniProt Q12778); test: Inhibition of FKHR phosphorylation at Thr-24 residue in human A549 cells measured after 3 hrs by immunoblotting analysis; assay type: cell-based; conditions: dose <= 2.0 µM
Forkhead box protein O1 (Homo sapiens), sequence (Q12778 whole entry): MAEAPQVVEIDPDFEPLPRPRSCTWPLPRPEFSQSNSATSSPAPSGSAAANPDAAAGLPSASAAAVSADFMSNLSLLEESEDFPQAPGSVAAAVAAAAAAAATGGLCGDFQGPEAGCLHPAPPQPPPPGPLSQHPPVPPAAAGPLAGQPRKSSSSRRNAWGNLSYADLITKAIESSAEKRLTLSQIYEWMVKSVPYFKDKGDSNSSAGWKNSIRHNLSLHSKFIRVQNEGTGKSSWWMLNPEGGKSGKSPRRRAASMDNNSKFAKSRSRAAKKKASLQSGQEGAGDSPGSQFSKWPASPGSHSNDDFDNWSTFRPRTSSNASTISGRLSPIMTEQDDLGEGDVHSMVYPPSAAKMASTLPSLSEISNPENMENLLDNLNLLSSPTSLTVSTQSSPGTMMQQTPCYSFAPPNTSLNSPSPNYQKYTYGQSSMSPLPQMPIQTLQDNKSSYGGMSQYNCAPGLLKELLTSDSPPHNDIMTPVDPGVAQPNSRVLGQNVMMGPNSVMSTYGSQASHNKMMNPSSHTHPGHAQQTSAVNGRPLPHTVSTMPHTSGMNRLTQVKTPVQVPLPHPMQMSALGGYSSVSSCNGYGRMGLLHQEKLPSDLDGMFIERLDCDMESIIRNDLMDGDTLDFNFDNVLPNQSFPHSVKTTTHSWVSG
Method in brief: (§4)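 A549 cells treated over 0 to 2.0 μM; lysed in 10 mM Tris–HCl pH 7.4, 50 mM NaCl, NaF, pyrophosphate, vanadate, EDTA, protease inhibitors, 0.5% NP-40, 0.1% SDS; proteins resolved by SDS-PAGE, blotted to PVDF, probed with phospho-specific antibodies, HRP secondary, ECL detection.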

Tuberin (Homo sapiens) = Tuberin (Homo sapiens) (UniProt P49815); test: Inhibition of TSC-2 phosphorylation at ser-1462 residue in human A549 cells measured after 3 hrs by immunoblotting analysis; assay type: cell-based; conditions: dose <= 2.0 µM; method in brief: as §4
Tuberin (Homo sapiens), sequence (P49815 whole entry): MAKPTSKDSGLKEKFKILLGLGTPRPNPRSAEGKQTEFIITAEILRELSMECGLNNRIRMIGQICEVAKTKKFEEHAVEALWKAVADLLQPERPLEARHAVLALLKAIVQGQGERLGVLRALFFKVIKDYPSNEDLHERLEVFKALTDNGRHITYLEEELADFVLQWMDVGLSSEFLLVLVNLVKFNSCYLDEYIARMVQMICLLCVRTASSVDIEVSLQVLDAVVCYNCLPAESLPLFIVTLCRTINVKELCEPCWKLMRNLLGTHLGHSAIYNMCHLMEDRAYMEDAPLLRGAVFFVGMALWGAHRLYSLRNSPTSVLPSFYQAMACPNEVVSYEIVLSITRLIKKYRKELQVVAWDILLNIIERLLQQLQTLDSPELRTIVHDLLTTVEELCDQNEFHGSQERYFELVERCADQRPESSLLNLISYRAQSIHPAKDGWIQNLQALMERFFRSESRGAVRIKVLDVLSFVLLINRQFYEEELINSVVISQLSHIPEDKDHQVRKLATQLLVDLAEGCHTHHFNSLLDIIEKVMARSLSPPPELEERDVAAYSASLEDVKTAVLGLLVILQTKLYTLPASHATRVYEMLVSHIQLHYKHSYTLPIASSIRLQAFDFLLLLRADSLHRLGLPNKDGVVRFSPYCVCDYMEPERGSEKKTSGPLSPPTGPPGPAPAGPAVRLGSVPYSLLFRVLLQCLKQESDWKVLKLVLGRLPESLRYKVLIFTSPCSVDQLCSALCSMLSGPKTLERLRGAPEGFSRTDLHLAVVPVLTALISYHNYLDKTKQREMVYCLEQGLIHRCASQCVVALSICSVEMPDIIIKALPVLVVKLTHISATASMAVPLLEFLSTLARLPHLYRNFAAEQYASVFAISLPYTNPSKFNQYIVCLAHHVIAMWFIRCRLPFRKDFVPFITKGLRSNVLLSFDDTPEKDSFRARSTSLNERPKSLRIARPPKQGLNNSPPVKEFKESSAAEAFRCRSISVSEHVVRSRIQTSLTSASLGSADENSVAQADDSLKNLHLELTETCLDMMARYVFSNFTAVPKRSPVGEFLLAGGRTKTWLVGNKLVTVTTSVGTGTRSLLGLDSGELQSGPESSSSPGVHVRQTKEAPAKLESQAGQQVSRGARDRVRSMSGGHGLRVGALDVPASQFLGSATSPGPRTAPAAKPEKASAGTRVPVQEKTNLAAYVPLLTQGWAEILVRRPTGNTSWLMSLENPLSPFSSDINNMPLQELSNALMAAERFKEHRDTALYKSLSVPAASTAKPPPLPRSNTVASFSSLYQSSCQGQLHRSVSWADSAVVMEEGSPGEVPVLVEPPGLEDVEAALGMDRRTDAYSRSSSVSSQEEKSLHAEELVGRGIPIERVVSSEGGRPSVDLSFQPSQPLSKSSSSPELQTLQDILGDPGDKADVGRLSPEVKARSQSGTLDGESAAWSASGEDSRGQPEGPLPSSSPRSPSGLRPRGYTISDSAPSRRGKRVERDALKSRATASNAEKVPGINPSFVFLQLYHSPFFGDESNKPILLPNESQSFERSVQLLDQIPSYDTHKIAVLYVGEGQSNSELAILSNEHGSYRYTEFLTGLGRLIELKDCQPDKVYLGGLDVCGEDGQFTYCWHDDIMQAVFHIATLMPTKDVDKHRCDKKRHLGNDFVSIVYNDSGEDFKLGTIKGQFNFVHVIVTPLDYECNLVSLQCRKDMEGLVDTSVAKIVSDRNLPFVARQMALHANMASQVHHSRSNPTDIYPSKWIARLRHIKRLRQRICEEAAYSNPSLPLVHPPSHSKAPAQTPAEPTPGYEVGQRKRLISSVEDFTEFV

PC-3 [11] = test: Antitumor activity against human PC-3 cells xenografted in nude mouse assessed as inhibition of tumor growth at 400 mg/kg, po administered on day 0 to 13 except for day 3 and 10 measured after 14 days; assay type: functional, organism-based; conditions: time 14.0 day
Method in brief: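 Female BALB/c-background nude mice were implanted s.c. with 3 × 3 × 3 mm tumor fragments. At 100–300 mm3 tumor volume (day 0), groups of five were randomized and dosed orally at 400 mg/kg on days 0–13, skipping days 3 and 10. Caliper volume was (L×W2)/2, relative to day 0 (RTV). T/C% on day 14 = 100 × mean treated RTV / mean control RTV.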

[12] = […] toxicity in nude mouse xenografted with human A549 cells assessed as change in body weight at 800 mg/kg, po administered on day 0 to 13 except for day 3 and 10 measured after 28 days; assay type: organism-based; conditions: in vivo, 672 h, time 28 day
[13] = Toxicity in nude mouse xenografted with human WiDr cells assessed as change in body weight at 400 mg/kg, po administered on day 0 to 13 except for day 3 and 10 measured after 28 days (reference value: 17 %); assay type: organism-based; conditions: in vivo, 672 h, time 28 day
B16-F10 = test: Antitumor activity against mouse B16-F10 cells implanted in BDF1 mouse assessed as tumor size relative to control (T/C) at 400 mg/kg, po administered daily measured after 14 days; conditions: 336 h
A549 [14] = test: Induction of cell cycle arrest in human A549 cells assessed as accumulation of cells at G1 phase at 10 uM incubated for 24 hrs by propidium iodide staining based flow cytometric analysis

- GI50 (MDA-MB-231): 562 nM
- GI50 (HCC 2998): 245 nM
- GI50 (HCT-116): 1510 nM
- GI50 (OVCAR-3 [4]): 91.2 nM
- GI50 (OVCAR-4): 182 nM
- GI50 (OVCAR-8): 1050 nM
- GI50 (SK-OV-3): 331 nM
- GI50 (ACHN): 407 nM
- GI50 (MKN-7): 1320 nM
- GI50 (MKN-28): 1350 nM
- GI50 (MKN-45): 288 nM
- GI50 (PC-3 [5]): 38 nM
- IC50 [6]: 37 nM
- Activity (A549 [7]): Dose-Dependent Effect
- inhibition [10]: Dose-Dependent Effect
- inhibition (Tuberin (Homo sapiens)): Dose-Dependent Effect
Compound: FC(F)c1nc2ccccc2n1-c1nc(N2CCOCC2)nc(N2CCOCC2)n1 [ZSTK-474]
- GI50 [1]: 240 nM
- GI50 [2]: 93.3 nM
- GI50 [3]: 28.2 nM
- GI50 (SF-268): 646 nM
- GI50 (SF-295): 186 nM
- GI50 (DMS-273): 224 nM
- GI50 (DMS-114): 295 nM
- GI50 (RXF 631): 724 nM
- inhibition (MEF): Active
- Activity (OVCAR-3 [8]): Active
- inhibition (A549 [9]): Active
- Activity (PC-3 [11]): Active
- Activity [12]: Non-Toxic
- Activity [13]: 3%
- T/C at 400 mg/kg (B16-F10): 4.9%
- Activity (A549 [14]): Active

Reference: ChEMBL document CHEMBL5661968, “Antitumor activity of ZSTK474, a new phosphatidylinositol 3-kinase inhibitor” (J Natl Cancer Inst, 2006)
